Data set [1] deals with OVCAR-3. In words: Cytotoxicity against human OVCAR-3 cells assessed as cell survival after 48 hrs by MTT assay relative to control. The arrangement: concentration or dose not given beside the values. It counts as functional. The essentials:
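OVCAR-3 (human ovarian adenocarcinoma) cells were kept in RPMI 1640 with 10% heat-inactivated FCS, streptomycin, penicillin and 2 mM glutamine at 37 °C under 5% CO₂. They were seeded at 2 × 10⁴ cells/well and grown 24 h. The medium was then swapped for one holding compound and 2% FCS for 48 h. MTT (5 mg/mL stock in PBS) went on for 4 h in serum-free medium, then SDS/DMF lysis overnight, and absorbance was read at 570 nm.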
(In general: Tetrazolium assays rely on reduction of a dye to a coloured formazan, in cell work by metabolically active cells.)

The subject of data set [2] is HeLa. In words: Cytotoxicity against human HeLa cells assessed as cell survival after 48 hrs by MTT assay relative to control. It counts as functional. Details: concentration or dose not given beside the values. The method in brief: (§1)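 FS-5 foreskin fibroblasts and HeLa cervical carcinoma cells were grown in DMEM with 10% heat-inactivated FCS, antibiotics and glutamine at 37 °C under 5% CO₂. They were seeded at 2 × 10⁴ cells/well and held 24 h, then exposed for 48 h to compound in medium with 2% FCS. MTT (5 mg/mL stock in PBS) went on for 4 h, then SDS/DMF lysis overnight, and A570 was read.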

The nature of data set [3]: Cytotoxicity against human FS5 cells assessed as cell survival after 48 hrs by MTT assay relative to control. It counts as cell-based. Details: concentration or dose not given beside the values. Particulars: read-out: Survival. The method in brief:
as §1

Data set [4] concerns OVCAR-3. In words: Cytotoxicity against human OVCAR-3 cells after 48 hrs by MTT assay. The class given is functional, cell-based. Particulars: OVCAR-3, 48 h. The essentials: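 OVCAR-3 ovarian adenocarcinoma cells kept in RPMI 1640 with 10% heat-inactivated FCS, 100 µg/mL streptomycin, 100 IU/mL penicillin, 2 mM glutamine at 37 °C, 5% CO2. Plated at 2 × 10⁴ cells/well and cultured 24 h, then treated 48 h in 2% FCS medium. After washing, MTT incubation 4 h, overnight lysis in 20% SDS/50% DMF, absorbance at 570 nm.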

The subject of data set [5] is HeLa. In words: Cytotoxicity against human HeLa cells after 48 hrs by MTT assay. The class given is functional, cell-based. The method in brief: (§2)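 FS-5 foreskin fibroblasts and HeLa cervical carcinoma cells grown in DMEM with 10% heat-inactivated FCS, penicillin, streptomycin, glutamine (37 °C, 5% CO2). Seeded at 2 × 10⁴ cells/well and left 24 h, then exposed 48 h to compounds in medium with 2% FCS. Washed, MTT added for 4 h at 37 °C, lysed overnight in SDS/DMF, A570 read.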

Data set [6] can be described thus: Cytotoxicity against human FS5 cells after 48 hrs by MTT assay. The settings on record: FS5, 48 h. The class given is cell-based. The method in brief: as §2
The subject of data set [7] is OVCAR-3. In words: Cytotoxicity against human OVCAR-3 cells assessed as cell survival at 10 ug/ml after 48 hrs by MTT assay relative to control. The class given is functional. Particulars: OVCAR-3, 48 h, read-out: Survival.
Data set [8] deals with HeLa. In words: Cytotoxicity against human HeLa cells assessed as cell survival at 10 ug/ml after 48 hrs by MTT assay relative to control. The settings on record: read-out: Survival. The class given is functional.
Data set [9] is described as follows: Cytotoxicity against human FS5 cells assessed as cell survival at 10 ug/ml after 48 hrs by MTT assay relative to control. It counts as cell-based. The settings on record: read-out: Survival.

Converted amounts (≈) assume the structure as drawn.

Usually IC50 stands for the concentration that inhibits the measured activity by half.

For `C=C(C)[C@@H]1CC[C@]2(C(=O)O)CC[C@]3(C)[C@H](CC[C@@H]4[C@@]5(C)CC(=O)C(C)(C)[C@@H]5CC[C@]43C)[C@@H]12`, the results for the Survival in data set [1] and in data set [2] were 0% and 4%, respectively. The viability at 48 h in data set [3] was 16%. Moreover, the concentration for half-maximal inhibition (IC50) in data set [4] amounted to 2.8 µg/mL (≈ 6.35 µM); in data set [5] it was 6.6 µg/mL (≈ 15 µM); in data set [6], 11.3 µg/mL (≈ 25.6 µM).
As to `C=C(C)[C@@H]1CC[C@]2(C(=O)O)CC[C@]3(C)[C@H](CC[C@@H]4[C@@]5(C)C[C@H](O)C(C)(C)[C@@H]5CC[C@]43C)[C@@H]12`, the Survival is 0% in data set [1] and 18% in data set [2]. Moreover, in [3], the viability at 48 h turned out to be 67%. Besides, the 50% inhibitory concentration (IC50) in [4] is 4.7 µg/mL (≈ 10.6 µM); in data set [5] it was 9.1 µg/mL (≈ 20.6 µM); in [6], 29.6 µg/mL (≈ 66.9 µM).
As to `C=C(C)[C@@H]1CC[C@]2(C(=O)O)CC[C@]3(C)[C@H](CC[C@@H]4[C@@]5(C)C=CC(C)(C)[C@@H]5CC[C@]43C)[C@@H]12`, the Survival in data set [1] stood at 0%; in [2] it was 17%. Moreover, the viability at 48 h in [3] amounted to 33%. Also, the IC50 in [4] was found to be 3.5 µg/mL (≈ 8.24 µM); in [5] it was 7.1 µg/mL (≈ 16.7 µM); in data set [6], 22.7 µg/mL (≈ 53.5 µM).
Regarding `COc1cccc2c1C(=O)c1c(O)c3c(c(O)c1C2=O)C[C@@](O)(C(=O)CO)C[C@@H]3O[C@H]1C[C@H](N)[C@H](O)[C@H](C)O1` [DOXORUBICIN], the viability at 10 µg/mL in data set [7] was determined as 21%; in data set [8], 19%. The viability at 48 h, 10 ug/ml in [9] turned out to be 56%.
For `C=C(C)[C@@H]1CC[C@]2(C(=O)O)CC[C@]3(C)[C@H](CC[C@@H]4[C@@]5(C)CC[C@H](O)C(C)(C)[C@@H]5CC[C@]43C)[C@@H]12` [BETULINIC ACID], the Survival in data set [1] is given as 0%; in [2], 25%. Besides, the viability at 48 h in data set [3] turned out to be 39%. In addition, the half-maximal inhibitory concentration (IC50) in data set [4] came out at 0.9 µg/mL (≈ 1.97 µM); in [5] it was 0.8 µg/mL (≈ 1.75 µM); in data set [6], 20.7 µg/mL (≈ 45.3 µM).
Consider `C=C(C)[C@@H]1CC[C@]2(C(=O)O)CC[C@]3(C)[C@H](CC[C@@H]4[C@@]5(C)CCC(C)(C)[C@@H]5CC[C@]43C)[C@@H]12`, for which the figures for the Survival in [1] and in data set [2] were 55% and 48%, respectively. Moreover, in data set [3], the viability at 48 h is 85%.
Turning to `C=C(C)[C@@H]1CC[C@]2(C(=O)O)CC[C@]3(C)[C@H](CC[C@@H]4[C@@]5(C)[C@@H](C(=O)O)[C@H](O)C(C)(C)[C@@H]5CC[C@]43C)[C@@H]12` [CEANOTHIC ACID], the Survival in data set [1] is listed as 68%; in [2], 65%. In [3], the viability at 48 h came out at 81%.
On the same counts, the results for `C=C(C)[C@@H]1CC[C@]2(C(=O)O)CC[C@]3(C)[C@H](CC[C@@H]4[C@@]5(C)[C@@H](CO)[C@H](O)C(C)(C)[C@@H]5CC[C@]43C)[C@@H]12` are 25%, 22% and 43%.
Turning to `C=C(C)[C@@H]1CC[C@]2(C(=O)O)CC[C@]3(C)[C@H](CC[C@@H]4[C@@]5(C)C(C(=O)O)=CC(C)(C)[C@@H]5CC[C@]43C)[C@@H]12`, the Survival in data set [1] was 51%; in [2], 50%. In addition, in data set [3], the viability at 48 h was 87%.

Source of the values: ChEMBL document CHEMBL1151304, “Preparation and cytotoxic effect of ceanothic acid derivatives” (J Nat Prod, 1998).
